Assay results: ChEMBL document CHEMBL2331334, “Hybrid furoxanyl N-acylhydrazone derivatives as hits for the development of neglected diseases drug candidates” (Eur J Med Chem, 2013)
Values after ≈ are worked out from the molar mass of the structure shown.

Legend:
[1] = test system: Mycobacterium tuberculosis; assay: Antimycobacterial activity against multidrug-resistant Mycobacterium tuberculosis clinical isolate assessed as growth inhibition after 5 days by MTT assay; type: functional; conditions: 120 h
How it was run: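 MTB inoculum made from 20–30-day slant growth in Tween 80/0.2% BSA, adjusted to McFarland No. 1, then diluted in 7H9GC broth (Middlebrook 7H9, glycerol, Casitone, OADC). Final inoculum about 1.2 × 10^6 CFU/mL. Compounds taken from DMSO stock to final 0.4–25 in broth, with a DMSO control. Plates run 5 days at 37 °C, then tetrazolium (MTT)–Tween 80 added for a further 24 h at 37 °C. Read-out is MIC.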

[2] = Selectivity index, ratio of IC50 for mouse J774.1 cells to MIC for multidrug-resistant Mycobacterium tuberculosis clinical isolate; type: functional
How it was run: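 Cytotoxicity: J774.1 macrophages in DMEM with 4 mM L-glutamine and 10% heat-inactivated FCS, seeded at 5 × 10^4/well, attached 48 h at 37 °C, 5% CO2. Exposed 48 h to 12.5–400.0 µM compound or vehicle. MTT at 0.1 mg/mL final for 3 h, formazan dissolved in DMSO/glycine buffer pH 10.5, A560 read. IC50 by linear regression, divided by the MIC against the same MTB strain.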

SMILES | MIC [1] [µM] | Selectivity Index [2]
Cc1c(C(=O)N/N=C/c2ccccc2)no[n+]1[O-] | > 102 | –
Cc1nc2ccccn2c1C(=O)N/N=C/c1no[n+]([O-])c1C | > 83.3 | –
Cc1c(C(=O)N/N=C/c2ccc([N+](=O)[O-])o2)no[n+]1[O-] | 44.5 (≈ 12.5 µg/mL) | –
Cc1[nH]cnc1C(=O)N/N=C/c1c(-c2ccccc2)no[n+]1[O-] | > 80.1 | –
Cc1[nH]cnc1C(=O)N/N=C/c1no[n+]([O-])c1C | > 100 | –
COc1ccc(/C=N/NC(=O)c2no[n+]([O-])c2C)cc1O | > 85.6 | –
Cc1c(/C=N/NC(=O)c2no[n+]([O-])c2C)no[n+]1[O-] | > 93.6 | –
Cc1c(/C=N/NC(=O)c2cnn(-c3ccccc3)c2)no[n+]1[O-] | > 80.1 | –
Cc1c(C(=O)N/N=C/c2ccc3no[n+]([O-])c3c2)no[n+]1[O-] | 82.2 (≈ 25 µg/mL) | –
O=C(N/N=C/c1c(-c2ccccc2)no[n+]1[O-])c1ccc2c(c1)OCO2 | > 71 | –
Cc1c(C(=O)N/N=C/c2ccc(C(F)(F)F)cc2)no[n+]1[O-] | > 79.6 | –
Cc1c(C(=O)N/N=C/c2ccc(C(=O)O)cc2)no[n+]1[O-] | > 86.2 | –
O=C(N/N=C/c1ccc2no[n+]([O-])c2c1)c1cnn(-c2ccccc2)c1 | > 17.9 | –
Cc1c(C(=O)N/N=C/c2c(-c3ccccc3)no[n+]2[O-])no[n+]1[O-] | > 75.8 | –
NNC(=O)c1ccncc1 [ISONIAZID] | 45.6 (≈ 6.25 µg/mL) | >9
O=C(N/N=C/c1c(-c2ccccc2)no[n+]1[O-])c1ccncc1 | 10.1 (≈ 3.12 µg/mL) | >40
Cc1nc2ccccn2c1C(=O)N/N=C/c1ccc2no[n+]([O-])c2c1 | 38.6 (≈ 13 µg/mL) | 3.7
Cc1c(C(=O)N/N=C/c2ccc(Br)cc2)no[n+]1[O-] | > 74 | –
Cc1c(C(=O)N/N=C/c2ccc([N+](=O)[O-])s2)no[n+]1[O-] | 42.1 (≈ 12.5 µg/mL) | –
O=C(N/N=C/c1ccc2no[n+]([O-])c2c1)c1ccncc1 | 11 (≈ 3.12 µg/mL) | 12
O=C(N/N=C/c1c(-c2ccccc2)no[n+]1[O-])c1cnn(-c2ccccc2)c1 | > 66.8 | –

SMILES | MIC [1] [µM] | Selectivity Index [2]
CC(=O)Nc1ccc(/C=N/NC(=O)c2no[n+]([O-])c2C)cc1 | > 82.5 | –
Cc1[nH]cnc1C(=O)N/N=C/c1ccc2no[n+]([O-])c2c1 | 21.9 (≈ 6.27 µg/mL) | 1.5
O=C(N/N=C/c1ccc2no[n+]([O-])c2c1)c1cccnc1 | 22.1 (≈ 6.26 µg/mL) | 1.4
Cc1c(C(=O)N/N=C/c2ccco2)no[n+]1[O-] | > 106 | –
Cc1c(C(=O)N/N=C/c2ccc3c(c2)OCO3)no[n+]1[O-] | > 86.2 | –
COc1ccc(/C=N/NC(=O)c2no[n+]([O-])c2C)cc1OC | > 81.6 | –
Cc1c(C(=O)N/N=C/c2ccccc2O)no[n+]1[O-] | > 95.4 | –
Cc1c(/C=N/NC(=O)c2ccncc2)no[n+]1[O-] | > 25.4 | –
Cc1c(C(=O)N/N=C/c2ccccn2)no[n+]1[O-] | > 101 | –
COc1cc(/C=N/NC(=O)c2no[n+]([O-])c2C)cc(OC)c1OC | > 74.4 | –
Cc1c(/C=N/NC(=O)c2ccc3c(c2)OCO3)no[n+]1[O-] | > 86.2 | –
Cc1c(C(=O)N/N=C/c2cccc(O)c2)no[n+]1[O-] | > 95.4 | –
Cc1c(C(=O)N/N=C/c2ccc(N(C)C)cc2)no[n+]1[O-] | > 86.5 | –
O=C(N/N=C/c1ccc2no[n+]([O-])c2c1)c1ccc2c(c1)OCO2 | > 76.7 | –
O=C(N/N=C/c1ccc2nonc2c1)c1ccncc1 | > 93.6 | –
Cc1c(C(=O)N/N=C/c2ccc([N+](=O)[O-])cc2)no[n+]1[O-] | > 85.9 | –
O=C(N/N=C/c1c(-c2ccccc2)no[n+]1[O-])c1cccnc1 | 20.2 (≈ 6.25 µg/mL) | 10
O=C(N/N=C/c1ccc2nonc2c1)c1cccnc1 | 46.8 (≈ 12.5 µg/mL) | 5
COc1cc(/C=N/NC(=O)c2no[n+]([O-])c2C)ccc1O | > 85.6 | –
Cc1nc2ccccn2c1C(=O)N/N=C/c1c(-c2ccccc2)no[n+]1[O-] | 8.6 (≈ 3.12 µg/mL) | 6.5
Cc1c(/C=N/NC(=O)c2cccnc2)no[n+]1[O-] | > 101 | –
